Key:
MDA-MB-435 = experiment: Anticancer activity against human MDA-MB-435 cells assessed as cell growth at 10^-5 M after 48 hrs by SRB assay; format: functional; conditions: MDA-MB-435, 48 h, read-out: Activity
UO-31 = experiment: Anticancer activity against human UO31 cells assessed as cell growth at 10^-5 M after 48 hrs by SRB assay; format: functional; conditions: UO-31, 48 h, read-out: Activity
How it was run: (§1)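 NCI-60 single-dose screen: cells in RPMI 1640 with 5% FBS and 2 mM L-glutamine, plated at 5000–40,000 cells/well by doubling time, and preincubated 24 h at 37 °C. Compound given at one concentration from DMSO stock. Cells TCA-fixed and SRB-stained, absorbance at 515 nm. Percent growth relative to time-zero and untreated controls; inhibition % = 100 − growth %.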

ACHN = experiment: Anticancer activity against human ACHN cells assessed as cell growth at 10^-5 M after 48 hrs by SRB assay; format: functional; conditions: read-out: Activity
How it was run: (§2)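 NCI-60 single-dose screen at one concentration. Cells grown in RPMI 1640 with 5% FBS and 2 mM L-glutamine, plated at 5000–40,000 cells/well, and pre-incubated 24 h at 37 °C in 5% CO2 before DMSO-dissolved drug was added. Cells fixed with TCA, SRB-stained, absorbance read at 515 nm. Percent growth calculated against time-zero and untreated control plates.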

NCI-H522 = experiment: Anticancer activity against human NCI-H522 cells assessed as cell growth at 10^-5 M after 48 hrs by SRB assay; format: functional; conditions: NCI-H522, 48 h, read-out: Activity
UACC-257 = experiment: Anticancer activity against human UACC257 cells assessed as cell growth at 10^-5 M after 48 hrs by SRB assay; format: functional; conditions: UACC-257, 48 h, read-out: Activity; how it was run: as §1
SN12C = experiment: Anticancer activity against human SN12C cells assessed as cell growth at 10^-5 M after 48 hrs by SRB assay; format: functional; conditions: read-out: Activity
SK-MEL-2 = experiment: Anticancer activity against human SK-MEL-2 cells assessed as cell growth at 10^-5 M after 48 hrs by SRB assay; format: functional; conditions: SK-MEL-2, 48 h, read-out: Activity
OVCAR-3 = experiment: Anticancer activity against human OVCAR3 cells assessed as cell growth at 10^-5 M after 48 hrs by SRB assay; format: functional; conditions: OVCAR-3, 48 h, read-out: Activity
M14 = experiment: Anticancer activity against human M14 cells assessed as cell growth at 10^-5 M after 48 hrs by SRB assay; format: functional; conditions: M14, 48 h, read-out: Activity; how it was run: as §2
T47D = experiment: Anticancer activity against human T47D cells assessed as cell growth at 10^-5 M after 48 hrs by SRB assay; format: functional; conditions: read-out: Activity; how it was run: as §1
OVCAR-4 = experiment: Anticancer activity against human OVCAR4 cells assessed as cell growth at 10^-5 M after 48 hrs by SRB assay; format: functional; conditions: OVCAR-4, 48 h, read-out: Activity
SK-MEL-28 = experiment: Anticancer activity against human SK-MEL-28 cells assessed as cell growth at 10^-5 M after 48 hrs by SRB assay; format: functional; conditions: SK-MEL-28, 48 h, read-out: Activity
IGROV-1 = experiment: Anticancer activity against human IGROV1 cells assessed as cell growth at 10^-5 M after 48 hrs by SRB assay; format: functional; conditions: IGROV-1, 48 h, read-out: Activity; how it was run: as §2
SF-539 = experiment: Anticancer activity against human SF539 cells assessed as cell growth at 10^-5 M after 48 hrs by SRB assay; format: functional; conditions: SF-539, 48 h, read-out: Activity
RXF 393 = experiment: Anticancer activity against human RXF393 cells assessed as cell growth at 10^-5 M after 48 hrs by SRB assay; format: functional; conditions: RXF 393, 48 h, read-out: Activity
CAKI-1 = experiment: Anticancer activity against human Caki1 cells assessed as cell growth at 10^-5 M after 48 hrs by SRB assay; format: functional; conditions: CAKI-1, 48 h, read-out: Activity; how it was run: as §2
UACC-62 = experiment: Anticancer activity against human UACC62 cells assessed as cell growth at 10^-5 M after 48 hrs by SRB assay; format: functional; conditions: UACC-62, 48 h, read-out: Activity; how it was run: as §1
[1] = Antiproliferative activity against human A375P cells after 48 hrs by MTT assay; format: functional, cell-based
How it was run: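 A375P cells in DMEM with 10% FBS at 37 °C, 5% CO2. Seeded at 5×10³ cells/well, held 24 h, then treated with 12-point 3-fold serial dilutions for 48 h. Viability by MTT reduction. IC50 values are means of triplicate experiments.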

MOLT-4 = experiment: Anticancer activity against human MOLT4 cells assessed as cell growth at 10^-5 M after 48 hrs by SRB assay; format: functional; conditions: MOLT-4, 48 h, read-out: Activity
SW-620 = experiment: Anticancer activity against human SW620 cells assessed as cell growth at 10^-5 M after 48 hrs by SRB assay; format: functional; conditions: SW-620, 48 h, read-out: Activity; how it was run: as §1
NCI-H322M = experiment: Anticancer activity against human NCI-H322M cells assessed as cell growth at 10^-5 M after 48 hrs by SRB assay; format: functional; conditions: read-out: Activity
HCC 2998 = experiment: Anticancer activity against human HCC2998 cells assessed as cell growth at 10^-5 M after 48 hrs by SRB assay; format: functional; conditions: HCC 2998, 48 h, read-out: Activity; how it was run: as §2
HL-60(TB) = experiment: Anticancer activity against human HL-60(TB) cells assessed as cell growth at 10^-5 M after 48 hrs by SRB assay; format: functional; conditions: HL-60, 48 h, read-out: Activity
How it was run: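 NCI-60 single-dose screen. Cells in RPMI 1640 with 5% FBS and 2 mM L-glutamine were plated at 5000–40,000 cells/well and preincubated 24 h at 37 °C before one compound concentration. Time-zero plates were TCA-fixed at drug addition. For suspension cells, settled cells were fixed with cold TCA, then SRB-stained and read at 515 nm. Percent growth was calculated from time-zero, control and treated absorbances.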

Malme-3M = experiment: Anticancer activity against human MALME-3M cells assessed as cell growth at 10^-5 M after 48 hrs by SRB assay; format: functional; conditions: read-out: Activity; how it was run: as §2
MDA-MB-231 = experiment: Anticancer activity against human MDA-MB-231 cells assessed as cell growth at 10^-5 M after 48 hrs by SRB assay; format: functional; conditions: MDA-MB-231, 48 h, read-out: Activity; how it was run: as §2
RPMI-8226 = experiment: Anticancer activity against human RPMI8226 cells assessed as cell growth at 10^-5 M after 48 hrs by SRB assay; format: functional; conditions: RPMI-8226, 48 h, read-out: Activity
BT-549 = experiment: Anticancer activity against human BT549 cells assessed as cell growth at 10^-5 M after 48 hrs by SRB assay; format: functional; conditions: BT-549, 48 h, read-out: Activity; how it was run: as §2
HT-29 = experiment: Anticancer activity against human HT-29 cells assessed as cell growth at 10^-5 M after 48 hrs by SRB assay; format: functional; conditions: HT-29, 48 h, read-out: Activity; how it was run: as §2
HCT-116 = experiment: Anticancer activity against human HCT116 cells assessed as cell growth at 10^-5 M after 48 hrs by SRB assay; format: functional; conditions: HCT-116, 48 h, read-out: Activity; how it was run: as §2

Row | SMILES | growth at 10 µM (MDA-MB-435) [%] | growth at 10 µM (UO-31) [%] | growth at 10 µM (ACHN) [%] | growth at 10 µM (NCI-H522) [%] | growth at 10 µM (UACC-257) [%] | growth at 10 µM (SN12C) [%] | growth at 10 µM (SK-MEL-2) [%] | growth at 10 µM (OVCAR-3) [%] | growth at 10 µM (M14) [%] | growth at 10 µM (T47D) [%] | growth at 10 µM (OVCAR-4) [%] | growth at 10 µM (SK-MEL-28) [%] | growth at 10 µM (IGROV-1) [%] | growth at 10 µM (SF-539) [%] | growth at 10 µM (RXF 393) [%] | growth at 10 µM (CAKI-1) [%] | growth at 10 µM (UACC-62) [%] | IC50 [1] [µM] | growth at 10 µM (MOLT-4) [%] | growth at 10 µM (SW-620) [%] | further results
1 | O=C(NCCNc1nccc(-c2c(-c3cccc(O)c3)nc3sccn23)n1)c1cc(N2CCOCC2)cc(C(F)(F)F)c1 | 34.7 | 87.5 | 79.4 | 78.6 | 16.7 | 89.8 | 64.5 | 107 | 22.4 | 77.7 | 133 | 44.5 | 80.4 | 101 | 77.8 | 82.5 | 8.5 | 4.4 | 68.5 | 126 | growth at 10 µM (NCI-H322M): 107%; growth at 10 µM (HCC 2998): 109%; growth at 10 µM (HL-60(TB)): 102%; growth at 10 µM (Malme-3M): 3.04%; growth at 10 µM (MDA-MB-231): 74.2%; growth at 10 µM (RPMI-8226): 67%; growth at 10 µM (BT-549): 84.8%; growth at 10 µM (HT-29): 49.2%; growth at 10 µM (HCT-116): 78.8%
2 | O=C(NCCNc1nccc(-c2c(-c3cccc(O)c3)nc3sccn23)n1)c1cccc(C(F)(F)F)c1 | 21.7 | 73.4 | 66 | 48.5 | 14.3 | 83.2 | 62.1 | 89.8 | 17.5 | 69.5 | 117 | 38.5 | 62.1 | 100 | 79.9 | 75.6 | 3.21 | 2.1 | 61.5 | 107 | growth at 10 µM (NCI-H322M): 103%; growth at 10 µM (HCC 2998): 117%; growth at 10 µM (HL-60(TB)): 95.5%; growth at 10 µM (Malme-3M): 0.75%; growth at 10 µM (MDA-MB-231): 76.2%; growth at 10 µM (RPMI-8226): 44.2%; growth at 10 µM (BT-549): 88%; growth at 10 µM (HT-29): 81.1%; growth at 10 µM (HCT-116): 74.3%
3 | COc1cccc(-c2nc3sccn3c2-c2ccnc(NCCNC(=O)c3ccc(N4CCOCC4)c(C(F)(F)F)c3)n2)c1 | 60.8 | 58.2 | 70.6 | 60.6 | 87.7 | 91.7 | 86.5 | 93.8 | 62.1 | 67 | 102 | 89.5 | 68.6 | 79 | 78.5 | 68.8 | 41.3 | > 10 | 50.8 | 108 | growth at 10 µM (NCI-H322M): 101%; growth at 10 µM (HCC 2998): 93.3%; growth at 10 µM (HL-60(TB)): 85.2%; growth at 10 µM (Malme-3M): 78.4%; growth at 10 µM (MDA-MB-231): 94.2%; growth at 10 µM (RPMI-8226): 39%; growth at 10 µM (BT-549): 74.8%; growth at 10 µM (HT-29): 50%; growth at 10 µM (HCT-116): 82.6%
4 | COc1cccc(-c2nc3sccn3c2-c2ccnc(NCCNC(=O)Nc3ccccc3)n2)c1 | 96.6 | 76.1 | 95.5 | 82.7 | 119 | 65.6 | 99.9 | 109 | 99.1 | 82.5 | 106 | 108 | 97.9 | 43.8 | 107 | 117 | 86 | > 10 | 74.9 | 77.3 | growth at 10 µM (NCI-H322M): 108%; growth at 10 µM (HCC 2998): 113%; growth at 10 µM (HL-60(TB)): 122%; growth at 10 µM (Malme-3M): 112%; growth at 10 µM (MDA-MB-231): 103%; growth at 10 µM (RPMI-8226): 55.5%; growth at 10 µM (BT-549): 96%; growth at 10 µM (HT-29): 87.5%; growth at 10 µM (HCT-116): 52.9%
